Assay results gathered from unrelated publications.
Each line is one published result; the experiments were not run side by side.
Target: Activin receptor type-1-like (ACVRL1, Homo sapiens, UniProt P37023)

| SMILES | test | setting | remaining binding |
| --- | --- | --- | --- |
| CN(C)c1nccc(-c2cnn3ncccc23)n1 | binding | 1 µM | 100% |
| CS(=O)(=O)c1cc(C2(NC(=O)c3cncc4c3cnn4-c3ccc(F)cc3)CC2)ccn1 | cell-free assay, competition with immobilised ligand | 1 µM | 100% |
| Cc1cnn2ncc(-c3ccnc(N(C)C)n3)c2c1 | binding | 1 µM | 91% |
| FC(F)(F)c1ccc2c(c1)nc(-c1cccnc1)n2C1CC1 | cell-free assay, competition with immobilised ligand | 1 µM | 100% |
| Nc1ncc2c(n1)-c1c([nH]c3ccc(C#CC4CC4)cc13)CCCC2 | binding, competition with immobilised ligand | 1 µM | 100% |
| C[C@@H]1CCN(c2nccc(-c3cnn4ncccc34)n2)C1 | binding | 1 µM | 100% |
| CC1=C(C#N)[C@@H](c2ccc3[nH]nc(C)c3c2)C(C#N)=C(c2ccc(Cl)cc2)N1 | binding, competition with immobilised ligand | 1 µM | 79% |
| CN(C)c1ncc(F)c(-c2cnn3ncccc23)n1 | binding | 1 µM | 100% |
| Cc1c[nH]c2nccc(Oc3c(F)cc(Nc4cc(Cl)nc(N)n4)cc3F)c12 | cell-free assay, competition with immobilised ligand | 0.1 µM | 100% |
| N[C@@H]1CCN(c2nccc(-c3cnn4ncccc34)n2)C1 | binding | 1 µM | 100% |
| O=C(c1ccc(Nc2ncc(Cl)c(-c3ccc(Cl)s3)n2)cc1)N1CCC(N2CCCC2)CC1 | binding, competition with immobilised ligand | 1 µM | 100% |
| COc1ncc2cc3ccccc3nc2c1C#N | binding, competition with immobilised ligand | 5 µM | 93% |
| COc1cc(-c2cn(C3CCc4c(F)cccc4N(CC(F)(F)F)C3=O)nn2)ccc1-n1cnc(C)c1 (stereo not shown) | cell-free assay, competition with immobilised ligand | 1 µM | 100% |
| CN(C)c1nccc(-c2cnc3ncccn23)n1 | binding | 1 µM | 100% |
| O=C(c1ccc(Nc2nccc(-c3cc4ccccc4s3)n2)cc1)N1CCC(N2CCCC2)CC1 | binding, competition with immobilised ligand | 1 µM | 100% |
| CC1=C(C#N)C(c2ccc3c(c2)c(NC(=O)c2ccccc2C)nn3C)C(C#N)=C(C)N1 | binding, competition with immobilised ligand | 1 µM | 97% |
| O=C(Nc1c[nH]nc1C(=O)NC1CCNCC1)c1cc(F)cc(F)c1 | binding, competition with immobilised ligand | 1 µM | 94% |
| O=C(NCCCN1CCOCC1)c1ccc(Nc2nccc(-c3cc4ccccc4s3)n2)cc1 | binding, competition with immobilised ligand | 1 µM | 100% |
| COc1cnc(Nc2cccc(S(N)(=O)=O)c2)nc1N1CCN(c2ccccc2)CC1 | binding, competition with immobilised ligand | 1 µM | 98% |
| F[C@@H]1CCN(c2nccc(-c3cnn4ncccc34)n2)C1 | binding | 1 µM | 88% |
| CCc1ccccc1C(=O)Nc1n[nH]c2c(C)c(F)c(C3C(C#N)=C(C)N(C)C(C)=C3C#N)cc12 | binding, competition with immobilised ligand | 1 µM | 75% |
| COc1cnc(Nc2cccc(S(N)(=O)=O)c2)nc1N1CCN(c2ccccc2)C(=O)C1 | binding, competition with immobilised ligand | 1 µM | 95% |
